Laboratory results taken from ChEMBL document CHEMBL1130319, “Preparation, DNA binding, and in vitro cytotoxicity of a pair of enantiomeric platinum(II) complexes, [(R)- and (S)-3-aminohexahydroazepine]dichloroplatinum(II). Crystal structure of the S enantiomer” (J Med Chem, 1997).

Legend:
Assay type in all cases: functional, cell-based
DU-145 [1] = test: In vitro cytotoxicity was determined by using cultures of human prostate (DU145) cancer cells by MTT assay
How it was run: (§1)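 Monolayers in RPMI 1640 with 10% FCS, 37 °C, 7.5% CO2/5% O2/85% N2. Trypsinized, 5000 cells/well, 24 h preincubation. Complexes in 0.9% NaCl saline, final 0–200 μM, 96 h exposure; washed. MTT 1 mg/mL in FCS-free medium, 4 h at 37 °C, formazan in 2-propanol, OD 570 nm. Viability % of untreated; 4 or 6 replicates; IR50 from dose-response curves.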

DU-145 [2] = test: In vitro cytotoxicity was determined by using cultures of human prostate (DU145) cancer cells by SRB assay
How it was run: (§2)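 Cells grown in RPMI 1640/10% FCS under 7.5% CO2, 5% O2. Seeded at 5000 cells/well for 24 h, then given complexes (saline stock diluted in medium) at final 0–200 μM for 96 h. Fixed in cold 10% TCA 30 min at 4 °C, stained with 0.4% SRB in 1% acetic acid 15 min, dye solubilized in 10 mM Tris, A570. Percent of control from 4 or 6 replicates; IR50 read from curves.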

PC-9 [3] = test: In vitro cytotoxicity was determined by using cultures of human resistant lung (PC9cisR) cancer cells by MTT assay; how it was run: as §1
PC-9 [4] = test: In vitro cytotoxicity was determined by using cultures of human resistant lung (PC9cisR) cancer cells by SRB assay; how it was run: as §2
PC-9 [5] = test: In vitro cytotoxicity was determined by using cultures of human lung (PC9) cancer cells by SRB assay; how it was run: as §2
BL13/0 [6] = test: In vitro cytotoxicity was determined by using cultures of human bladder (BL13/0) cancer cells by MTT assay; how it was run: as §1
BL13/0 [7] = test: In vitro cytotoxicity was determined by using cultures of human bladder (BL13/0) cancer cells by SRB assay; how it was run: as §2
PC-9 [8] = test: In vitro cytotoxicity was determined by using cultures of human lung (PC9) cancer cells by MTT assay; how it was run: as §1

Substance | IC50 (DU-145 [1]) | IC50 (DU-145 [2]) | IC50 (PC-9 [3]) | IC50 (PC-9 [4]) | IC50 (PC-9 [5]) | IC50 (BL13/0 [6]) | IC50 (BL13/0 [7]) | IC50 (PC-9 [8])
8,8-platinumdichloro-(6R)-1,7-diazoniabicyclo[4.2.1]nonane | 2.9 µM | 3.3 µM | 16 µM | 27.3 µM | 11 µM | 1.3 µM | 7.2 µM | 5.9 µM
CISPLATIN | 1.8 µM | 1 µM | 11.7 µM | > 17.5 µM |  | 1.9 µM | 9.5 µM | 1.4 µM
